From ChEMBL document CHEMBL1817563, “Novel aminopeptidase N (APN/CD13) inhibitors derived from chloramphenicol amine” (Bioorg Med Chem, 2011)

What was measured:
[1] = molecular target: 72 kDa type IV collagenase (Homo sapiens, UniProt P08253); assay: Inhibition of human MMP-2 after 30 mins by spectrophotometry
Summary of the method: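 MMP-2 was incubated with synthetic substrate and inhibitor in 50 mM sodium borate, pH 8.5, for 30 min at 37 °C. TNBS (0.03%, m/v) was then added for 20 min at room temperature. Absorbance was read at 450 nm. IC50 is the mean ± standard deviation of triplicate experiments.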

[2] = Selectivity ratio of IC50 for MMP-2 to IC50 for pig kidney microsomal APN
[3] = molecular target: T1, Aminopeptidase N (Sus scrofa, UniProt P15145); assay: Inhibition of pig kidney microsomal APN assessed as hydrolysis of L-Leu-p-nitroanilide after 1 hr by spectrophotometry
T1 sequence (P15145 whole entry): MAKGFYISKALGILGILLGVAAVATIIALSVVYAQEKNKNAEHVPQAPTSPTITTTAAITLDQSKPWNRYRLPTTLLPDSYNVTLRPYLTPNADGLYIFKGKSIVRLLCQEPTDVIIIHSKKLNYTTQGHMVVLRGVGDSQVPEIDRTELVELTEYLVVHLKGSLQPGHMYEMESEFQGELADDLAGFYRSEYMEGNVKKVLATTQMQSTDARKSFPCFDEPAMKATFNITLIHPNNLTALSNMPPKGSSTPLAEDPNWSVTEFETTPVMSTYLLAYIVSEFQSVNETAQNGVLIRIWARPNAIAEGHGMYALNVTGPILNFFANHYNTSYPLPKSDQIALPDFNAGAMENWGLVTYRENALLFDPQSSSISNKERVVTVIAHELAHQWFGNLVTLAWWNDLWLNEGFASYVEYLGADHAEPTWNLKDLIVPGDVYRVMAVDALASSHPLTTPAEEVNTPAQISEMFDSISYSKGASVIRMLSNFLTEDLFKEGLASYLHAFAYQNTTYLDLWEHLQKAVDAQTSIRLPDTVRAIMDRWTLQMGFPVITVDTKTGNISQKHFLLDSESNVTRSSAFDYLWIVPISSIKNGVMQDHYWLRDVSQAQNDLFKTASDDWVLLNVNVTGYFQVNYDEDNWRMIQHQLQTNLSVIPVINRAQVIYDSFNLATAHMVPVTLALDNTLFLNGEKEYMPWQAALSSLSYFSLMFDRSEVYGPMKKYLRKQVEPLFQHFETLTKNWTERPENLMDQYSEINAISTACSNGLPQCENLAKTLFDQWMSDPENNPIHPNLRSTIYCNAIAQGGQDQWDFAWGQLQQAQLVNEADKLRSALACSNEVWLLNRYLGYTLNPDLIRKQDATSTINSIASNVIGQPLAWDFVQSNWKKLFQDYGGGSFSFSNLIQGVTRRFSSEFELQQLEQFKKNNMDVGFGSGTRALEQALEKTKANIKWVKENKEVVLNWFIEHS
Summary of the method: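 Porcine kidney microsomal aminopeptidase in 50 mM PBS, pH 7.2, with L-Leu-p-nitroanilide as substrate. Incubated with a range of inhibitor concentrations at 37 °C. Triplicate experiments, reported as mean ± standard deviation.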

[4] = tested on: MDA-MB-231; assay: Antiproliferative activity against human MDA-MB-231 cells expressing low levels of APN after 48 hrs by MTT assay; assay type: functional, cell-based; settings: MDA-MB-231, 48 h
Summary of the method: (§1)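 Cells kept in RPMI1640 plus 10% FBS at 37 °C, 5% CO2. Seeded 1×10^4/well and grown 4 h before inhibitors were added over a range of concentrations. After 48 h exposure, MTT (0.5 mg/mL) was added and the formazan dissolved in DMSO. Read-out was OD at 570 nm.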

[5] = tested on: HL-60; assay: Antiproliferative activity against human HL60 cells expressing high levels of APN after 48 hrs by MTT assay; assay type: functional, cell-based; settings: HL-60, 48 h; summary of the method: as §1
[6] = molecular target: Aminopeptidase N (Homo sapiens, UniProt P15144); assay: Inhibition of APN in human HL60 cells assessed as hydrolysis of L-Leu-p-nitroanilide by spectrophotometry; assay type: cell-based, HL-60
Summary of the method: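 Intact HL-60 cells suspended in PBS (1×10^5/well) served as the enzyme source, with L-Leu-p-nitroanilide as substrate. Cells were incubated at 37 °C with a range of inhibitor concentrations. Values are means of three independent experiments.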

72 kDa type IV collagenase, sequence (P08253 whole entry): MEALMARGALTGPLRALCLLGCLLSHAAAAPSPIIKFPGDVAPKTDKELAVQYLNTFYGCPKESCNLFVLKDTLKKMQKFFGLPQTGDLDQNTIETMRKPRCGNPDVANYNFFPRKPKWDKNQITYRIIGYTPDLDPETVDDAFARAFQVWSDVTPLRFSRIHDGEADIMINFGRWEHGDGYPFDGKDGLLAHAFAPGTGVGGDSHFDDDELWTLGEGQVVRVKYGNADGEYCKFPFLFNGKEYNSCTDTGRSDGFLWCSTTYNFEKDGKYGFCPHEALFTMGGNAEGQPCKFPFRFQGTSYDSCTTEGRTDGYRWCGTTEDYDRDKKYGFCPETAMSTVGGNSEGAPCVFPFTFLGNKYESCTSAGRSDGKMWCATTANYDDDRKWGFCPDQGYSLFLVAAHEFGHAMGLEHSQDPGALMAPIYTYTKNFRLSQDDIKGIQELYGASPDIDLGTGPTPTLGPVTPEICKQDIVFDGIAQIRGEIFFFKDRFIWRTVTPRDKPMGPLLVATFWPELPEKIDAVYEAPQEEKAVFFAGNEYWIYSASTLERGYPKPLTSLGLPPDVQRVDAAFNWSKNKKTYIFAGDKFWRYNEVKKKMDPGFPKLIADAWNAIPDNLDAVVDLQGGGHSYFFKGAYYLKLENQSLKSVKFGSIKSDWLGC
Aminopeptidase N (Homo sapiens, UniProt P15144), sequence (P15144 whole entry): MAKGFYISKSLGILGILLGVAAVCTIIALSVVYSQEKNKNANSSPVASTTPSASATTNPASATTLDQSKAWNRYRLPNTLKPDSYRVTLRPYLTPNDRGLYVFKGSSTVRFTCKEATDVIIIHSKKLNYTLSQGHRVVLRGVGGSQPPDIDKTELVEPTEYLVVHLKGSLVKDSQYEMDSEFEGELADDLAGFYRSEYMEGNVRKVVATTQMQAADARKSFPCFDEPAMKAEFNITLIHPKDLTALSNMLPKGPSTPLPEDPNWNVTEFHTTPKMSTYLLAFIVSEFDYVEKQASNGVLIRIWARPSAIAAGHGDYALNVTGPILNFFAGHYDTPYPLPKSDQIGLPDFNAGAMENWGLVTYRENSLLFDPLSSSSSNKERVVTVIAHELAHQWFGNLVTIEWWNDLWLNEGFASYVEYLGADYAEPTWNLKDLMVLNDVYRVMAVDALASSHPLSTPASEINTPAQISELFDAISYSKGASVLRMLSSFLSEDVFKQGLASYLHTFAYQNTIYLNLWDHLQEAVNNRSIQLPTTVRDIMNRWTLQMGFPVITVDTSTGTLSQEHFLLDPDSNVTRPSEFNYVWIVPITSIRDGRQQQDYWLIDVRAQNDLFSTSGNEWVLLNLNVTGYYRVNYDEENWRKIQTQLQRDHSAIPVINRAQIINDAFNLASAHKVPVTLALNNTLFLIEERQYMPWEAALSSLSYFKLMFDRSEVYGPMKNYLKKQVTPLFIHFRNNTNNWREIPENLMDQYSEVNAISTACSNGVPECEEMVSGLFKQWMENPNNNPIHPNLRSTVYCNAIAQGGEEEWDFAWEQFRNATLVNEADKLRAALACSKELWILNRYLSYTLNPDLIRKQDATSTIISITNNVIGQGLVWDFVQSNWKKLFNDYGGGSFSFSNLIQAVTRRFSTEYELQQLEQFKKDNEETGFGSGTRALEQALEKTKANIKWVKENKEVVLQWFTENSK

N[C@@H](Cc1ccc(O)cc1)C(=O)NC[C@H](N)[C@@H](O)c1ccc(I)cc1
IC50 [1]: 42.2 µM | Ratio IC50 [2]: 2 | IC50 [3]: 21.6 µM

N[C@@H](Cc1ccc(O)cc1)C(=O)NC[C@H](N)[C@@H](O)c1ccc([N+](=O)[O-])cc1
IC50 [1]: 61.3 µM | Ratio IC50 [2]: 1.6 | IC50 [3]: 39.2 µM

CC(C)C[C@H](NC(=O)[C@@H](O)[C@H](N)Cc1ccccc1)C(=O)O [UBENIMEX]
IC50 [4]: 5080 µM | IC50 [1]: 120 µM

N[C@H](Cc1ccccc1)C(=O)NC[C@H](N)[C@@H](O)c1ccc([N+](=O)[O-])cc1
IC50 [1]: 67.4 µM | Ratio IC50 [2]: 1.6 | IC50 [3]: 42.2 µM

CC(C)C[C@H](N)C(=O)NC[C@H](N)[C@@H](O)c1ccc(I)cc1
IC50 [1]: 120 µM | Ratio IC50 [2]: 3.9 | IC50 [3]: 30.6 µM

CC(C)C[C@H](NC(=O)[C@H](N)Cc1ccccc1)C(=O)NC[C@H](N)[C@@H](O)c1ccc(I)cc1
IC50 [1]: 52.7 µM | Ratio IC50 [2]: 0.5 | IC50 [3]: 105 µM

Nc1ccc([C@H](O)[C@@H](N)CNC(=O)[C@H](N)Cc2ccccc2)cc1
IC50 [1]: 149 µM | Ratio IC50 [2]: 1.1 | IC50 [3]: 141 µM

CC(C)C[C@H](NC(=O)[C@H](N)Cc1ccccc1)C(=O)NC[C@H](N)[C@@H](O)c1ccc(N)cc1
IC50 [1]: 94 µM | Ratio IC50 [2]: 3 | IC50 [3]: 31.6 µM

CC(C)C[C@H](NC(=O)[C@@H](O)CN)C(=O)NC[C@H](N)[C@@H](O)c1ccc([N+](=O)[O-])cc1
IC50 [1]: 83.9 µM | Ratio IC50 [2]: 4.2 | IC50 [3]: 19.6 µM

Nc1ccc([C@H](O)[C@@H](N)CNC(=O)[C@@H](Cc2ccccc2)NC(=O)[C@H](N)Cc2ccccc2)cc1
IC50 [1]: 40.4 µM | Ratio IC50 [2]: 1.3 | IC50 [3]: 30.6 µM

N[C@H](Cc1ccccc1)C(=O)N[C@H](Cc1ccccc1)C(=O)NC[C@H](N)[C@@H](O)c1ccc([N+](=O)[O-])cc1
IC50 [1]: 44.1 µM | Ratio IC50 [2]: 0.3 | IC50 [3]: 134 µM

CC(C)C[C@H](NC(=O)[C@H](N)Cc1ccccc1)C(=O)NC[C@H](N)[C@@H](O)c1ccc([N+](=O)[O-])cc1
IC50 [1]: 106 µM | Ratio IC50 [2]: 1.4 | IC50 [3]: 74.7 µM

N[C@@H](CO)C(=O)NC[C@H](N)[C@@H](O)c1ccc([N+](=O)[O-])cc1
IC50 [1]: 331 µM | Ratio IC50 [2]: 0.8 | IC50 [3]: 423 µM

CC(C)C[C@H](N)C(=O)N[C@H](Cc1ccccc1)C(=O)NC[C@H](N)[C@@H](O)c1ccc(N)cc1
IC50 [5]: 1340 µM | IC50 [4]: 3650 µM | IC50 [6]: 39.4 µM | IC50 [1]: 134 µM | Ratio IC50 [2]: 22.3 | IC50 [3]: 6.1 µM

CC(C)C[C@H](N)C(=O)N[C@H](Cc1ccccc1)C(=O)NC[C@H](N)[C@@H](O)c1ccc([N+](=O)[O-])cc1
IC50 [5]: 2150 µM | IC50 [4]: 1320 µM | IC50 [6]: 290 µM | IC50 [1]: 173 µM | Ratio IC50 [2]: 19.2 | IC50 [3]: 9.4 µM

NC[C@H](O)C(=O)N[C@H](Cc1ccccc1)C(=O)NC[C@H](N)[C@@H](O)c1ccc([N+](=O)[O-])cc1
IC50 [5]: 2040 µM | IC50 [4]: 4130 µM | IC50 [6]: 66.3 µM | IC50 [1]: 40.6 µM | Ratio IC50 [2]: 6.3 | IC50 [3]: 6.5 µM

NC[C@H](O)C(=O)NC[C@H](N)[C@@H](O)c1ccc([N+](=O)[O-])cc1
IC50 [1]: 100 µM | IC50 [3]: 164 µM

Nc1ccc([C@H](O)[C@@H](N)CNC(=O)[C@@H](N)Cc2ccc(O)cc2)cc1
IC50 [1]: 111 µM | Ratio IC50 [2]: 1 | IC50 [3]: 114 µM

NCCCC[C@H](N)C(=O)NC[C@H](N)[C@@H](O)c1ccc([N+](=O)[O-])cc1
IC50 [1]: 84.3 µM | Ratio IC50 [2]: 1.7 | IC50 [3]: 50.1 µM

CC(C)C[C@H](N)C(=O)NC[C@H](N)[C@@H](O)c1ccc([N+](=O)[O-])cc1
IC50 [1]: 143 µM | Ratio IC50 [2]: 1.8 | IC50 [3]: 80.6 µM

N[C@H](Cc1ccccc1)C(=O)NC[C@H](O)C(=O)NC[C@H](N)[C@@H](O)c1ccc([N+](=O)[O-])cc1
IC50 [5]: 3150 µM | IC50 [4]: 7320 µM | IC50 [6]: 616 µM | IC50 [1]: 109 µM | Ratio IC50 [2]: 6.1 | IC50 [3]: 17.6 µM

CC(C)C[C@H](N)C(=O)N[C@H](Cc1ccccc1)C(=O)NC[C@H](N)[C@@H](O)c1ccc(I)cc1
IC50 [1]: 86.6 µM | Ratio IC50 [2]: 7.7 | IC50 [3]: 11.3 µM

N[C@@H](CNC(=O)[C@@H]1Cc2ccc(O)cc2CN1)[C@@H](O)c1ccc([N+](=O)[O-])cc1
IC50 [1]: > 1000 µM | Ratio IC50 [2]: > 2.3 | IC50 [3]: 441 µM

NC[C@H](N)[C@@H](O)c1ccc([N+](=O)[O-])cc1
IC50 [1]: > 1000 µM | Ratio IC50 [2]: > 1.1 | IC50 [3]: 894 µM

N[C@H](Cc1ccccc1)C(=O)N[C@H](Cc1ccccc1)C(=O)NC[C@H](N)[C@@H](O)c1ccc(I)cc1
IC50 [1]: 107 µM | Ratio IC50 [2]: < 0.1 | IC50 [3]: > 1000 µM

NCCCC[C@H](N)C(=O)NC[C@H](N)[C@@H](O)c1ccc(N)cc1
IC50 [1]: 157 µM | Ratio IC50 [2]: 1.2 | IC50 [3]: 136 µM

N[C@@H](CS)C(=O)NC[C@H](N)[C@@H](O)c1ccc([N+](=O)[O-])cc1
IC50 [5]: 2320 µM | IC50 [4]: 4220 µM | IC50 [6]: 248 µM | IC50 [1]: 152 µM | Ratio IC50 [2]: 12.7 | IC50 [3]: 12.4 µM

N[C@H](Cc1ccccc1)C(=O)N[C@@H](CO)C(=O)NC[C@H](N)[C@@H](O)c1ccc([N+](=O)[O-])cc1
IC50 [1]: 110 µM | Ratio IC50 [2]: 5 | IC50 [3]: 21.6 µM

CC(C)C[C@H](N)C(=O)NC[C@H](N)[C@@H](O)c1ccc(N)cc1
IC50 [1]: 119 µM | Ratio IC50 [2]: 1.9 | IC50 [3]: 63.2 µM
